According to ChEMBL document CHEMBL1154842, “Synthesis, radiolabeling, and biological evaluation of (R)- and (S)-2-amino-3-[(18)F]fluoro-2-methylpropanoic acid (FAMP) and (R)- and (S)-3-[(18)F]fluoro-2-methyl-2-N-(methylamino)propanoic acid (NMeFAMP) as potential PET radioligands for imaging brain tumors” (J Med Chem, 2010):

Tests used:
Brain [1] = test: Biodistribution in brain of Fischer 344 rat bearing rat 9L cells at 20 uCi, iv after 15 mins; assay type: ADME, organism-based; details: in vivo, 0.25 h
Procedure, shortened: (§1)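 Male Fischer 344 rats (200–250 g) carrying intracranial 9L gliosarcoma (5×10^4 cells implanted stereotactically, 10–12 days growth), under ketamine:xylazine anaesthesia. About 20 μCi tracer in 0.5 mL sterile saline given via tail-vein catheter. Groups of 4–5 were killed by intracardiac KCl at 15 (NMeFAMP only), 30, 60 or 120 min. Tissues were weighed and gamma-counted, decay-corrected, and reported as %ID/g, mean ± SD.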

Brain [2] = test: Biodistribution in brain of Fischer 344 rat bearing rat 9L cells at 20 uCi, iv after 30 mins; assay type: ADME, organism-based; details: in vivo, 0.5 h; procedure, shortened: as §1
[3] = Biodistribution in tumor of Fischer 344 rat bearing rat 9L cells at 20 uCi, iv after 30 mins; assay type: ADME, organism-based, Neoplasm; details: in vivo, 0.5 h; procedure, shortened: as §1
[4] = Ratio of drug level from tumor to brain of Fischer 344 rat bearing rat 9L cells at 20 uCi, iv after 120 mins; assay type: ADME, organism-based; details: in vivo, 2 h
Blood [5] = test: Biodistribution in blood of Fischer 344 rat bearing rat 9L cells at 20 uCi, iv after 30 mins; assay type: ADME, organism-based; details: in vivo, 0.5 h; procedure, shortened: as §1
Blood [6] = test: Biodistribution in blood of Fischer 344 rat bearing rat 9L cells at 20 uCi, iv after 60 mins; assay type: ADME, organism-based; details: in vivo, 1 h; procedure, shortened: as §1
Blood [7] = test: Biodistribution in blood of Fischer 344 rat bearing rat 9L cells at 20 uCi, iv after 120 mins; assay type: ADME, organism-based; details: in vivo, 2 h; procedure, shortened: as §1
Heart [8] = test: Biodistribution in heart of Fischer 344 rat bearing rat 9L cells at 20 uCi, iv after 30 mins; assay type: ADME, organism-based; details: in vivo, 0.5 h; procedure, shortened: as §1
Heart [9] = test: Biodistribution in heart of Fischer 344 rat bearing rat 9L cells at 20 uCi, iv after 60 mins; assay type: ADME, organism-based; details: in vivo, 1 h; procedure, shortened: as §1
Heart [10] = test: Biodistribution in heart of Fischer 344 rat bearing rat 9L cells at 20 uCi, iv after 120 mins; assay type: ADME, organism-based; details: in vivo, 2 h; procedure, shortened: as §1
Lung [11] = test: Biodistribution in lung of Fischer 344 rat bearing rat 9L cells at 20 uCi, iv after 30 mins; assay type: ADME, organism-based; details: in vivo, 0.5 h; procedure, shortened: as §1
Lung [12] = test: Biodistribution in lung of Fischer 344 rat bearing rat 9L cells at 20 uCi, iv after 60 mins; assay type: ADME, organism-based; details: in vivo, 1 h; procedure, shortened: as §1
Lung [13] = test: Biodistribution in lung of Fischer 344 rat bearing rat 9L cells at 20 uCi, iv after 120 mins; assay type: ADME, organism-based; details: in vivo, 2 h; procedure, shortened: as §1
Liver [14] = test: Biodistribution in liver of Fischer 344 rat bearing rat 9L cells at 20 uCi, iv after 30 mins; assay type: ADME, organism-based; details: in vivo, 0.5 h; procedure, shortened: as §1
Liver [15] = test: Biodistribution in liver of Fischer 344 rat bearing rat 9L cells at 20 uCi, iv after 60 mins; assay type: ADME, organism-based; details: in vivo, 1 h; procedure, shortened: as §1
Liver [16] = test: Biodistribution in liver of Fischer 344 rat bearing rat 9L cells at 20 uCi, iv after 120 mins; assay type: ADME, organism-based; details: in vivo, 2 h; procedure, shortened: as §1
Pancreas [17] = test: Biodistribution in pancreas of Fischer 344 rat bearing rat 9L cells at 20 uCi, iv after 30 mins; assay type: ADME, organism-based; details: in vivo, 0.5 h; procedure, shortened: as §1
Pancreas [18] = test: Biodistribution in pancreas of Fischer 344 rat bearing rat 9L cells at 20 uCi, iv after 60 mins; assay type: ADME, organism-based; details: in vivo, 1 h; procedure, shortened: as §1
Pancreas [19] = test: Biodistribution in pancreas of Fischer 344 rat bearing rat 9L cells at 20 uCi, iv after 120 mins; assay type: ADME, organism-based; details: in vivo, 2 h; procedure, shortened: as §1
Spleen [20] = test: Biodistribution in spleen of Fischer 344 rat bearing rat 9L cells at 20 uCi, iv after 30 mins; assay type: ADME, organism-based; details: in vivo, 0.5 h; procedure, shortened: as §1
Spleen [21] = test: Biodistribution in spleen of Fischer 344 rat bearing rat 9L cells at 20 uCi, iv after 60 mins; assay type: ADME, organism-based; details: in vivo, 1 h; procedure, shortened: as §1
Spleen [22] = test: Biodistribution in spleen of Fischer 344 rat bearing rat 9L cells at 20 uCi, iv after 120 mins; assay type: ADME, organism-based; details: in vivo, 2 h; procedure, shortened: as §1
Kidney [23] = test: Biodistribution in kidney of Fischer 344 rat bearing rat 9L cells at 20 uCi, iv after 30 mins; assay type: ADME, organism-based; details: in vivo, 0.5 h; procedure, shortened: as §1
Kidney [24] = test: Biodistribution in kidney of Fischer 344 rat bearing rat 9L cells at 20 uCi, iv after 60 mins; assay type: ADME, organism-based; details: in vivo, 1 h; procedure, shortened: as §1
Kidney [25] = test: Biodistribution in kidney of Fischer 344 rat bearing rat 9L cells at 20 uCi, iv after 120 mins; assay type: ADME, organism-based; details: in vivo, 2 h; procedure, shortened: as §1
Muscle tissue [26] = test: Biodistribution in muscle of Fischer 344 rat bearing rat 9L cells at 20 uCi, iv after 30 mins; assay type: ADME, organism-based; details: in vivo, 0.5 h; procedure, shortened: as §1
Muscle tissue [27] = test: Biodistribution in muscle of Fischer 344 rat bearing rat 9L cells at 20 uCi, iv after 60 mins; assay type: ADME, organism-based; details: in vivo, 1 h; procedure, shortened: as §1
Muscle tissue [28] = test: Biodistribution in muscle of Fischer 344 rat bearing rat 9L cells at 20 uCi, iv after 120 mins; assay type: ADME, organism-based; details: in vivo, 2 h; procedure, shortened: as §1
Bone [29] = test: Biodistribution in bone of Fischer 344 rat bearing rat 9L cells at 20 uCi, iv after 30 mins; assay type: ADME, organism-based, Bone element; details: in vivo, 0.5 h; procedure, shortened: as §1
Bone [30] = test: Biodistribution in bone of Fischer 344 rat bearing rat 9L cells at 20 uCi, iv after 60 mins; assay type: ADME, organism-based, Bone element; details: in vivo, 1 h; procedure, shortened: as §1
Bone [31] = test: Biodistribution in bone of Fischer 344 rat bearing rat 9L cells at 20 uCi, iv after 120 mins; assay type: ADME, organism-based, Bone element; details: in vivo, 2 h; procedure, shortened: as §1
[32] = Biodistribution in testis of Fischer 344 rat bearing rat 9L cells at 20 uCi, iv after 30 mins; assay type: ADME, organism-based; details: in vivo, 0.5 h; procedure, shortened: as §1
[33] = Biodistribution in testis of Fischer 344 rat bearing rat 9L cells at 20 uCi, iv after 60 mins; assay type: ADME, organism-based; details: in vivo, 1 h; procedure, shortened: as §1
[34] = Biodistribution in testis of Fischer 344 rat bearing rat 9L cells at 20 uCi, iv after 120 mins; assay type: ADME, organism-based; details: in vivo, 2 h; procedure, shortened: as §1
Blood [35] = test: Biodistribution in blood of Fischer 344 rat bearing rat 9L cells at 20 uCi, iv after 15 mins; assay type: ADME, organism-based; details: in vivo, 0.25 h; procedure, shortened: as §1
Heart [36] = test: Biodistribution in heart of Fischer 344 rat bearing rat 9L cells at 20 uCi, iv after 15 mins; assay type: ADME, organism-based; details: in vivo, 0.25 h; procedure, shortened: as §1
Lung [37] = test: Biodistribution in lung of Fischer 344 rat bearing rat 9L cells at 20 uCi, iv after 15 mins; assay type: ADME, organism-based; details: in vivo, 0.25 h; procedure, shortened: as §1
Liver [38] = test: Biodistribution in liver of Fischer 344 rat bearing rat 9L cells at 20 uCi, iv after 15 mins; assay type: ADME, organism-based; details: in vivo, 0.25 h; procedure, shortened: as §1
Pancreas [39] = test: Biodistribution in pancreas of Fischer 344 rat bearing rat 9L cells at 20 uCi, iv after 15 mins; assay type: ADME, organism-based; details: in vivo, 0.25 h; procedure, shortened: as §1
Spleen [40] = test: Biodistribution in spleen of Fischer 344 rat bearing rat 9L cells at 20 uCi, iv after 15 mins; assay type: ADME, organism-based; details: in vivo, 0.25 h; procedure, shortened: as §1
Kidney [41] = test: Biodistribution in kidney of Fischer 344 rat bearing rat 9L cells at 20 uCi, iv after 15 mins; assay type: ADME, organism-based; details: in vivo, 0.25 h; procedure, shortened: as §1
Muscle tissue [42] = test: Biodistribution in muscle of Fischer 344 rat bearing rat 9L cells at 20 uCi, iv after 15 mins; assay type: ADME, organism-based; details: in vivo, 0.25 h; procedure, shortened: as §1
Bone [43] = test: Biodistribution in bone of Fischer 344 rat bearing rat 9L cells at 20 uCi, iv after 15 mins; assay type: ADME, organism-based, Bone element; details: in vivo, 0.25 h; procedure, shortened: as §1
[44] = Biodistribution in testis of Fischer 344 rat bearing rat 9L cells at 20 uCi, iv after 15 mins; assay type: ADME, organism-based; details: in vivo, 0.25 h; procedure, shortened: as §1
[45] = rat, in vivo, iv, 1 h
[46] = rat, in vivo, iv, 1 h; remark: listed apart in the source
Brain [47] = test: Biodistribution in brain of Fischer 344 rat bearing rat 9L cells at 20 uCi, iv after 15 mins; details: in vivo
Brain [48] = test: Biodistribution in brain of Fischer 344 rat bearing rat 9L cells at 20 uCi, iv after 30 mins; details: in vivo, 0.5 h
[49] = Ratio of drug level from tumor to brain of Fischer 344 rat bearing rat 9L cells at 20 uCi, iv after 60 mins; details: in vivo, 1 h

## CN[C@@](C)(C[18F])C(=O)O.Cl
Brain [1]
  Drug uptake: 0.06 % ID/g
Brain [2]
  Drug uptake: 0.04 % ID/g
[3]
  Ratio: 53.2
[4]
  Ratio: 115.4
Blood [5]
  Drug uptake: 0.32 % ID/g
Blood [6]
  Drug uptake: 0.24 % ID/g
Blood [7]
  Drug uptake: 0.14 % ID/g
Heart [8]
  Drug uptake: 0.23 % ID/g
Heart [9]
  Drug uptake: 0.24 % ID/g
Heart [10]
  Drug uptake: 0.22 % ID/g
Lung [11]
  Drug uptake: 0.36 % ID/g
Lung [12]
  Drug uptake: 0.38 % ID/g
Lung [13]
  Drug uptake: 0.25 % ID/g
Liver [14]
  Drug uptake: 0.61 % ID/g
Liver [15]
  Drug uptake: 0.52 % ID/g
Liver [16]
  Drug uptake: 0.4 % ID/g
Pancreas [17]
  Drug uptake: 2.72 % ID/g
Pancreas [18]
  Drug uptake: 3.41 % ID/g
Pancreas [19]
  Drug uptake: 3.39 % ID/g
Spleen [20]
  Drug uptake: 0.63 % ID/g
Spleen [21]
  Drug uptake: 0.59 % ID/g
Spleen [22]
  Drug uptake: 0.62 % ID/g
Kidney [23]
  Drug uptake: 8.91 % ID/g
Kidney [24]
  Drug uptake: 4.44 % ID/g
Kidney [25]
  Drug uptake: 2.45 % ID/g
Muscle tissue [26]
  Drug uptake: 0.23 % ID/g
Muscle tissue [27]
  Drug uptake: 0.2 % ID/g
Muscle tissue [28]
  Drug uptake: 0.22 % ID/g
Bone [29]
  Drug uptake: 0.48 % ID/g
Bone [30]
  Drug uptake: 0.51 % ID/g
Bone [31]
  Drug uptake: 0.44 % ID/g
[32]
  Drug uptake: 0.15 % ID/g
[33]
  Drug uptake: 0.15 % ID/g
[34]
  Drug uptake: 0.16 % ID/g
Blood [35]
  Drug uptake: 0.41 % ID/g
Heart [36]
  Drug uptake: 0.55 % ID/g
Lung [37]
  Drug uptake: 0.79 % ID/g
Liver [38]
  Drug uptake: 0.6 % ID/g
Pancreas [39]
  Drug uptake: 2.25 % ID/g
Spleen [40]
  Drug uptake: 0.57 % ID/g
Kidney [41]
  Drug uptake: 9.22 % ID/g
Muscle tissue [42]
  Drug uptake: 0.27 % ID/g
Bone [43]
  Drug uptake: 0.51 % ID/g
[44]
  Drug uptake: 0.19 % ID/g
[45]
  Drug uptake: 0.05 % ID/g
[46]
  Drug uptake: 2.64 % ID/g
Brain [47]
  Ratio: 25
Brain [48]
  Drug uptake: 0.04 % ID/g
[49]
  Ratio: 58.2
